Experimental data collected from several papers.
Lines come from different studies, so protocols differ.
Target: Serine/threonine-protein kinase PAK 6 (PAK6, Homo sapiens, UniProt Q9NQU5)

| SMILES | effect on | method | tested at | remaining binding [%] |
| --- | --- | --- | --- | --- |
| Cc1noc([C@H]2C[C@@H](c3ccc(C(F)(F)F)cc3)CN(C(=O)N3CCS(=O)(=O)C3)C2)n1 | cell-free assay | competition with immobilised ligand | 1 µM | 100 |
| COc1cnc(Nc2cccc(S(N)(=O)=O)c2)nc1N1CCN(c2ccccc2)CC1 | binding | competition with immobilised ligand | 1 µM | 100 |
| C[C@H](c1ccnc(Nc2nc3ccc(-c4cc(N(C)C)ncn4)cc3[nH]2)c1)N1CCN(C(=O)CC(F)(F)F)CC1 | cell-free assay | competition with immobilised ligand | 0.1 µM | 100 |
| Nc1ncc2c(n1)-c1c([nH]c3ccc(C#CC4CC4)cc13)CCCC2 | binding | competition with immobilised ligand | 1 µM | 94 |
| O=C(Nc1c[nH]nc1C(=O)NC1CCNCC1)c1cc(F)cc(F)c1 | binding | competition with immobilised ligand | 1 µM | 100 |
| c1cncc(-c2cccc(Nc3nccc(NC4CCCCC4)n3)c2)c1 | binding | competition with immobilised ligand | 10 µM | 60 |
| CNC(=O)Nc1ccc2c(c1)CC[C@@]21OC(=O)N(CC(=O)N(Cc2ccc(F)cc2)[C@@H](C)C(F)(F)F)C1=O | cell-free assay | competition with immobilised ligand | 1 µM | 91 |
| CN(CCCC(F)(F)F)c1nccc(-c2cnn3ncccc23)n1 | binding | – | 1 µM | 100 |
| O=C(c1ccc(Nc2ncc(Cl)c(-c3cc4ccccc4s3)n2)cc1)N1CCC(N2CCCC2)CC1 | binding | competition with immobilised ligand | 1 µM | 62 |
| COc1cnc(Nc2cccc(S(N)(=O)=O)c2)nc1N1CCN(c2ccccc2)C(=O)C1 | binding | competition with immobilised ligand | 1 µM | 100 |
| Cc1cnn2ncc(-c3ccnc(N(C)C)n3)c2c1 | binding | – | 1 µM | 93 |
| COc1ncc2cc3ccccc3nc2c1C#N | cell-free assay | competition with immobilised ligand | 5 µM | 94 |
| O=C(NCCCN1CCOCC1)c1ccc(Nc2nccc(-c3cc4ccccc4s3)n2)cc1 | binding | competition with immobilised ligand | 1 µM | 90 |
| C[C@H]1CCN(c2nccc(-c3cnn4ncccc34)n2)C1 | binding | – | 1 µM | 80 |
| CN(C)C(=O)Cn1cc(-c2nc(C3(c4ccc(-c5cnc(N)nc5)cc4)CC3)no2)cn1 | cell-free assay | competition with immobilised ligand | 1 µM | 100 |
| CN(C)c1nccc(-c2cnc3ncccn23)n1 | binding | – | 1 µM | 98 |
| CCCCN(CCCC)C(=O)CN1C[C@@H](c2cc(OC)c3c(c2)OCO3)[C@H](C(=O)O)[C@H]1CC(C)(C)CCC | cell-free assay | competition with immobilised ligand | 1 µM | 100 |
| CN(C)c1ncc(F)c(-c2cnn3ncccc23)n1 | binding | – | 1 µM | 100 |
| CN(C(=O)c1ccccc1)c1cc(N(C)c2ccc3c(c2)CCc2ccc(C(=O)NCCN4CCOCC4)cc2C3=O)ccc1F | cell-free assay | competition with immobilised ligand | 1 µM | 100 |
| CN(c1nccc(-c2cnn3ncccc23)n1)C1CC1 | binding | – | 1 µM | 100 |
| O=C(NCCCN1CCOCC1)c1ccc(Nc2ncc(Cl)c(-c3ccc(Cl)s3)n2)cc1 | binding | competition with immobilised ligand | 1 µM | 74 |
